The test system of data set [1] is SH-SY5Y. The data set can be described thus: Antisense activity in human SH-SY5Y cells assessed as inhibition of luciferase gene expression at 60 nM after 22 hrs by luminometry in the presence of lipofectamine 2000. It is filed as functional. In a few lines: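 SH-SY5Y cells cotransfected via Lipofectamine 2000 with Renilla (target) and firefly (internal control) luciferase plasmids plus phosphorothioate ASO derivatives at 60 nM, targeting Renilla mRNA site 21-38; scrambled sequences as controls. Read-out: Renilla luciferase inhibition normalized to firefly.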

Data set [2] concerns SH-SY5Y. The data set can be described thus: Cellular uptake in human SH-SY5Y cells at 300 nM after 22 hrs by dual leucifearse reporter assay. It is filed as ADME, cell-based. The following applies: 0.3 µM. In a few lines:
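Dual-luciferase plasmids (Renilla target, firefly internal control) transfected into SH-SY5Y; after 3 h, medium replaced with fresh medium containing ASO-peptide conjugates (150, 200, 300 nM) without Lipofectamine 2000. Luciferase activities measured 22 h after transfection; knockdown expressed as inhibition of Renilla expression. Phosphorothioate ASO targets Renilla mRNA 21-38 site.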
(In general: In a reporter assay the amount or activity of a reporter protein is the signal.)

The inhibition is the share of the control response that was lost under treatment.

Take `Cc1cn([C@H]2C[C@H](OP(O)(=S)OC[C@H]3O[C@@H](n4cc(C)c(=O)[nH]c4=O)C[C@@H]3OP(O)(=S)OC[C@H]3O[C@@H](n4cnc5c(=O)[nH]c(N)nc54)[C@H](O)[C@@H]3OP(O)(=S)OC[C@H]3O[C@@H](n4cc(C)c(=O)[nH]c4=O)C[C@@H]3OP(O)(=S)OC[C@H]3O[C@@H](n4cc(C)c(=O)[nH]c4=O)C[C@@H]3OP(O)(=S)OC[C@H]3O[C@@H](n4cc(C)c(=O)[nH]c4=O)C[C@@H]3OP(O)(=S)OC[C@H]3O[C@@H](n4ccc(N)nc4=O)[C@H](O)[C@@H]3OP(O)(=S)OC[C@H]3O[C@@H](n4ccc(N)nc4=O)[C@H](O)[C@@H]3OP(O)(=S)OC[C@H]3O[C@@H](n4cc(C)c(=O)[nH]c4=O)C[C@@H]3OP(O)(=S)OC[C@H]3O[C@@H](n4cc(C)c(=O)[nH]c4=O)C[C@@H]3OP(O)(=S)OC[C@H]3O[C@@H](n4cc(C)c(=O)[nH]c4=O)C[C@@H]3OP(O)(=S)OC[C@H]3O[C@@H](n4cnc5c(=O)[nH]c(N)nc54)[C@H](O)[C@@H]3OP(O)(=S)OC[C@H]3O[C@@H](n4ccc(N)nc4=O)[C@H](O)[C@@H]3O)[C@@H](COP(O)(=S)O[C@H]3[C@@H](O)[C@H](n4ccc(N)nc4=O)O[C@@H]3COP(O)(=S)O[C@H]3C[C@H](n4cc(C)c(=O)[nH]c4=O)O[C@@H]3COP(O)(=S)O[C@H]3[C@@H](O)[C@H](n4cnc5c(=O)[nH]c(N)nc54)O[C@@H]3COP(O)(=S)O[C@H]3[C@@H](O)[C@H](n4cnc5c(=O)[nH]c(N)nc54)O[C@@H]3COP(O)(=S)O[C@H]3[C@@H](O)[C@H](n4cnc5c(N)ncnc54)O[C@@H]3COP(O)(=S)OCCCC(=O)N[C@H](CCCCNC(=N)N)C(=O)N[C@@H](CCCCNC(=N)N)C(=O)NCCCCCCO)O2)c(=O)[nH]c1=O` (some centres not stated): the inhibition at 0.06 µM with SH-SY5Y [1] stood at 64%. Further, the Drug uptake with SH-SY5Y [2] amounted to 18%. Taken in the same sequence, the figures for `Cc1cn([C@H]2C[C@H](OP(O)(=S)OC[C@H]3O[C@@H](n4cc(C)c(=O)[nH]c4=O)C[C@@H]3OP(O)(=S)OC[C@H]3O[C@@H](n4cnc5c(=O)[nH]c(N)nc54)[C@H](O)[C@@H]3OP(O)(=S)OC[C@H]3O[C@@H](n4cc(C)c(=O)[nH]c4=O)C[C@@H]3OP(O)(=S)OC[C@H]3O[C@@H](n4cc(C)c(=O)[nH]c4=O)C[C@@H]3OP(O)(=S)OC[C@H]3O[C@@H](n4cc(C)c(=O)[nH]c4=O)C[C@@H]3OP(O)(=S)OC[C@H]3O[C@@H](n4ccc(N)nc4=O)[C@H](O)[C@@H]3OP(O)(=S)OC[C@H]3O[C@@H](n4ccc(N)nc4=O)[C@H](O)[C@@H]3OP(O)(=S)OC[C@H]3O[C@@H](n4cc(C)c(=O)[nH]c4=O)C[C@@H]3OP(O)(=S)OC[C@H]3O[C@@H](n4cc(C)c(=O)[nH]c4=O)C[C@@H]3OP(O)(=S)OC[C@H]3O[C@@H](n4cc(C)c(=O)[nH]c4=O)C[C@@H]3OP(O)(=S)OC[C@H]3O[C@@H](n4cnc5c(=O)[nH]c(N)nc54)[C@H](O)[C@@H]3OP(O)(=S)OC[C@H]3O[C@@H](n4ccc(N)nc4=O)[C@H](O)[C@@H]3O)[C@@H](COP(O)(=S)O[C@H]3[C@@H](O)[C@H](n4ccc(N)nc4=O)O[C@@H]3COP(O)(=S)O[C@H]3C[C@H](n4cc(C)c(=O)[nH]c4=O)O[C@@H]3COP(O)(=S)O[C@H]3[C@@H](O)[C@H](n4cnc5c(=O)[nH]c(N)nc54)O[C@@H]3COP(O)(=S)O[C@H]3[C@@H](O)[C@H](n4cnc5c(=O)[nH]c(N)nc54)O[C@@H]3COP(O)(=S)O[C@H]3[C@@H](O)[C@H](n4cnc5c(N)ncnc54)O[C@@H]3COP(O)(=S)OCCCC(=O)N[C@H](CCCCN)C(=O)N[C@@H](CCCCN)C(=O)N[C@H](CCCCN)C(=O)N[C@@H](CCCCN)C(=O)NCCCCCCO)O2)c(=O)[nH]c1=O` (some centres not stated) were 57% and 15%. On to `CCCCCCCCc1ccc(NC(=O)NCCCC[C@@H](NC(=O)CCCOP(O)(=S)OC[C@H]2O[C@@H](n3cnc4c(N)ncnc43)[C@H](O)[C@@H]2OP(O)(=S)OC[C@H]2O[C@@H](n3cnc4c(=O)[nH]c(N)nc43)[C@H](O)[C@@H]2OP(O)(=S)OC[C@H]2O[C@@H](n3cnc4c(=O)[nH]c(N)nc43)[C@H](O)[C@@H]2OP(O)(=S)OC[C@H]2O[C@@H](n3cc(C)c(=O)[nH]c3=O)C[C@@H]2OP(O)(=S)OC[C@H]2O[C@@H](n3ccc(N)nc3=O)[C@H](O)[C@@H]2OP(O)(=S)OC[C@H]2O[C@@H](n3cc(C)c(=O)[nH]c3=O)C[C@@H]2OP(O)(=S)OC[C@H]2O[C@@H](n3cc(C)c(=O)[nH]c3=O)C[C@@H]2OP(O)(=S)OC[C@H]2O[C@@H](n3cnc4c(=O)[nH]c(N)nc43)[C@H](O)[C@@H]2OP(O)(=S)OC[C@H]2O[C@@H](n3cc(C)c(=O)[nH]c3=O)C[C@@H]2OP(O)(=S)OC[C@H]2O[C@@H](n3cc(C)c(=O)[nH]c3=O)C[C@@H]2OP(O)(=S)OC[C@H]2O[C@@H](n3cc(C)c(=O)[nH]c3=O)C[C@@H]2OP(O)(=S)OC[C@H]2O[C@@H](n3ccc(N)nc3=O)[C@H](O)[C@@H]2OP(O)(=S)OC[C@H]2O[C@@H](n3ccc(N)nc3=O)[C@H](O)[C@@H]2OP(O)(=S)OC[C@H]2O[C@@H](n3cc(C)c(=O)[nH]c3=O)C[C@@H]2OP(O)(=S)OC[C@H]2O[C@@H](n3cc(C)c(=O)[nH]c3=O)C[C@@H]2OP(O)(=S)OC[C@H]2O[C@@H](n3cc(C)c(=O)[nH]c3=O)C[C@@H]2OP(O)(=S)OC[C@H]2O[C@@H](n3cnc4c(=O)[nH]c(N)nc43)[C@H](O)[C@@H]2OP(O)(=S)OC[C@H]2O[C@@H](n3ccc(N)nc3=O)[C@H](O)[C@@H]2O)C(=O)NCCCCCCO)cc1` (some centres not stated), for which, in the data set with SH-SY5Y [1], the inhibition at 0.06 µM worked out at 8%.

With `Cc1cn([C@H]2C[C@H](OP(O)(=S)OC[C@H]3O[C@@H](n4cc(C)c(=O)[nH]c4=O)C[C@@H]3OP(O)(=S)OC[C@H]3O[C@@H](n4cnc5c(=O)[nH]c(N)nc54)[C@H](O)[C@@H]3OP(O)(=S)OC[C@H]3O[C@@H](n4cc(C)c(=O)[nH]c4=O)C[C@@H]3OP(O)(=S)OC[C@H]3O[C@@H](n4cc(C)c(=O)[nH]c4=O)C[C@@H]3OP(O)(=S)OC[C@H]3O[C@@H](n4cc(C)c(=O)[nH]c4=O)C[C@@H]3OP(O)(=S)OC[C@H]3O[C@@H](n4ccc(N)nc4=O)[C@H](O)[C@@H]3OP(O)(=S)OC[C@H]3O[C@@H](n4ccc(N)nc4=O)[C@H](O)[C@@H]3OP(O)(=S)OC[C@H]3O[C@@H](n4cc(C)c(=O)[nH]c4=O)C[C@@H]3OP(O)(=S)OC[C@H]3O[C@@H](n4cc(C)c(=O)[nH]c4=O)C[C@@H]3OP(O)(=S)OC[C@H]3O[C@@H](n4cc(C)c(=O)[nH]c4=O)C[C@@H]3OP(O)(=S)OC[C@H]3O[C@@H](n4cnc5c(=O)[nH]c(N)nc54)[C@H](O)[C@@H]3OP(O)(=S)OC[C@H]3O[C@@H](n4ccc(N)nc4=O)[C@H](O)[C@@H]3O)[C@@H](COP(O)(=S)O[C@H]3[C@@H](O)[C@H](n4ccc(N)nc4=O)O[C@@H]3COP(O)(=S)O[C@H]3C[C@H](n4cc(C)c(=O)[nH]c4=O)O[C@@H]3COP(O)(=S)O[C@H]3[C@@H](O)[C@H](n4cnc5c(=O)[nH]c(N)nc54)O[C@@H]3COP(O)(=S)O[C@H]3[C@@H](O)[C@H](n4cnc5c(=O)[nH]c(N)nc54)O[C@@H]3COP(O)(=S)O[C@H]3[C@@H](O)[C@H](n4cnc5c(N)ncnc54)O[C@@H]3COP(O)(=S)OCCCC(=O)NCCCCCCO)O2)c(=O)[nH]c1=O` (some centres not stated), in the data set on SH-SY5Y [1], the inhibition at 0.06 µM was determined as 69%.

Regarding `CCCCCCCCNC(=O)NCCCC[C@@H](NC(=O)CCCOP(O)(=S)OC[C@H]1O[C@@H](n2cnc3c(N)ncnc32)[C@H](O)[C@@H]1OP(O)(=S)OC[C@H]1O[C@@H](n2cnc3c(=O)[nH]c(N)nc32)[C@H](O)[C@@H]1OP(O)(=S)OC[C@H]1O[C@@H](n2cnc3c(=O)[nH]c(N)nc32)[C@H](O)[C@@H]1OP(O)(=S)OC[C@H]1O[C@@H](n2cc(C)c(=O)[nH]c2=O)C[C@@H]1OP(O)(=S)OC[C@H]1O[C@@H](n2ccc(N)nc2=O)[C@H](O)[C@@H]1OP(O)(=S)OC[C@H]1O[C@@H](n2cc(C)c(=O)[nH]c2=O)C[C@@H]1OP(O)(=S)OC[C@H]1O[C@@H](n2cc(C)c(=O)[nH]c2=O)C[C@@H]1OP(O)(=S)OC[C@H]1O[C@@H](n2cnc3c(=O)[nH]c(N)nc32)[C@H](O)[C@@H]1OP(O)(=S)OC[C@H]1O[C@@H](n2cc(C)c(=O)[nH]c2=O)C[C@@H]1OP(O)(=S)OC[C@H]1O[C@@H](n2cc(C)c(=O)[nH]c2=O)C[C@@H]1OP(O)(=S)OC[C@H]1O[C@@H](n2cc(C)c(=O)[nH]c2=O)C[C@@H]1OP(O)(=S)OC[C@H]1O[C@@H](n2ccc(N)nc2=O)[C@H](O)[C@@H]1OP(O)(=S)OC[C@H]1O[C@@H](n2ccc(N)nc2=O)[C@H](O)[C@@H]1OP(O)(=S)OC[C@H]1O[C@@H](n2cc(C)c(=O)[nH]c2=O)C[C@@H]1OP(O)(=S)OC[C@H]1O[C@@H](n2cc(C)c(=O)[nH]c2=O)C[C@@H]1OP(O)(=S)OC[C@H]1O[C@@H](n2cc(C)c(=O)[nH]c2=O)C[C@@H]1OP(O)(=S)OC[C@H]1O[C@@H](n2cnc3c(=O)[nH]c(N)nc32)[C@H](O)[C@@H]1OP(O)(=S)OC[C@H]1O[C@@H](n2ccc(N)nc2=O)[C@H](O)[C@@H]1O)C(=O)NCCCCCCO` (some centres not stated), in the data set on SH-SY5Y [1], the inhibition at 0.06 µM worked out at 55%.

The values are drawn from ChEMBL document CHEMBL1156310, “Stepwise synthesis of oligonucleotide-peptide conjugates containing guanidinium and lipophilic groups in their 3'-termini” (Bioorg Med Chem Lett, 2010).
